# Screening data as filed in PubChem.
# STAT3 inh-1: STAT3 signaling inhibition | actives 0.89% (n = 190,000) | inhibition, % at 5.5 µM | U3A cells, IL-6 STAT3-luciferase reporter, luminescence; host cell line lacks STAT1;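 active means inhibition above the mean inhibition across all screened compounds plus 3 SD, cut at about 44% in these data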;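 further: 0% = DMSO only wells and 100% = 100 µM nifuroxazide control wells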
# Platelet DG rel: platelet dense granule release activity; human platelet-rich plasma, SFLLRN dense granule ATP release, luminescence; inhibition, %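 (compounds screened at 7.5 µM in platelet-rich plasma)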; actives 0.22% (n = 300,000); AID 1663;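 active means mean replicate score, as percent of positive control, at or above 50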
# STAT1 blocker: STAT1 signaling inhibition; NIH 3T3 STAT1-luciferase reporter, IFN-gamma, luminescence; inhibition, % at 5.5 µM; actives 0.35% (n = 200,000);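 active means inhibition above a set limit, the mean inhibition across all tested compounds plus 3 SD, cut at about 34% in these data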;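 further: 0% = IFN-gamma with DMSO and 100% = IFN-gamma with 300 µM nifuroxazide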
# PERK inhibitor: inhibitors of human PERK kinase; Q9NZJ5; AID 1416; actives 0.17% (n = 220,000); inhibition, % at 5.6 µM; CHO PERK-DD fusion, SEAP luminescence translation reporter;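 active means inhibition above the mean inhibition of all tested compounds plus 3 SD, set separately per screening campaign, cut at about 2.9% in these data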;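 further: PERK kinase domain activated by AP20187 dimerizer at 100 nM; 0% = DMSO with dimerizer and 100% = rapamycin at 8.4 µM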
# Target sequence (Q9NZJ5 whole entry, looked up, the tested form may be a part): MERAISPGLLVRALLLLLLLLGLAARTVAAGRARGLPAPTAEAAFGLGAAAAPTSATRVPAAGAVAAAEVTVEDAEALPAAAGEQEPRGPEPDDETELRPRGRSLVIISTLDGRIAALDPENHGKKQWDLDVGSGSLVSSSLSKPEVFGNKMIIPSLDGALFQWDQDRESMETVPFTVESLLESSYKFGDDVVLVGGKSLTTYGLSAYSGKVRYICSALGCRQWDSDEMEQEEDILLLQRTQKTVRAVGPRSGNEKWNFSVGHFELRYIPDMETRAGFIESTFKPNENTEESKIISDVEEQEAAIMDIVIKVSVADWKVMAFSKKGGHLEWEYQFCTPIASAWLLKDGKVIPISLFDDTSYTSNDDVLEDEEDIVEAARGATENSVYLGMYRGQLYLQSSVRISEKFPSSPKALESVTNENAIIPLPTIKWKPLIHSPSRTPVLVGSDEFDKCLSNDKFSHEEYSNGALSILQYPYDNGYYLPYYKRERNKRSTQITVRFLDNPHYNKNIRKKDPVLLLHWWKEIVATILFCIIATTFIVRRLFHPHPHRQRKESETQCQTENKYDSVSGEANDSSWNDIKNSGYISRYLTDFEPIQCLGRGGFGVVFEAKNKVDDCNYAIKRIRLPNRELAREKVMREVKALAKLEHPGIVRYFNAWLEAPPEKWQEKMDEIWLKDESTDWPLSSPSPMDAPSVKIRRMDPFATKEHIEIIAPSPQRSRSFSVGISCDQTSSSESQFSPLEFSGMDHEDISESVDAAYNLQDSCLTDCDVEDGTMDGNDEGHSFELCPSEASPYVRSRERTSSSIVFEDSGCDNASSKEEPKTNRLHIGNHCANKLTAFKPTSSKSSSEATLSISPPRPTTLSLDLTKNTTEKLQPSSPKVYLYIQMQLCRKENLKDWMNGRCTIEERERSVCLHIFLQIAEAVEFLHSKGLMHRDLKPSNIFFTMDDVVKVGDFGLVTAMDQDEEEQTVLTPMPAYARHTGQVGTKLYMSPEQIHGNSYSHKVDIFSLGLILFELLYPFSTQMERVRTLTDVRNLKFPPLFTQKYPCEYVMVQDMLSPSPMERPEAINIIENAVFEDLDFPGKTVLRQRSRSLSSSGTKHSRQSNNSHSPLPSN
# STAT3 act: increases IL-6 driven STAT3 reporter signal; U3A cells, IL-6 STAT3-luciferase reporter, luminescence; 100% = signal with IL-6 EC80 alone; activation (% of control), % at 5.6 µM; actives 0.91% (n = 190,000);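 active means activation above the screen-wide mean of compound activation plus 3 SD, cut at about 130% in these data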;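 further: 0% = background luminescence of wells with medium and substrate only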
#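 Material: STAT3-luciferase reporter U3A cells. Controls: IL-6-treated wells, 100% activation. Read-out: % activation versus median of IL-6-stimulated wells. Probe or stimulus: IL-6 stimulus at 33 ng/mL final. Timing: compound 1 h, then IL-6 6 h at 37 °C. Signal: reporter luminescence signal.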
# STAT3 inh-2: STAT3 inhibition, confirmation assay | AID 1265 | actives 45% (n = 1,200) | shares compounds with STAT3 inh-1 | U3A cells, IL-6 STAT3 luciferase reporter, luminescence; cell line lacks STAT1 | inhibition, % at 5.7 µM;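 active means inhibition above the hit cutoff computed for the primary STAT3 screen, cut at about 44% in these data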;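 further: 0% = IL-6 plus DMSO and 100% = IL-6 plus nifuroxazide control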
# NFkB inh STAT3ct: inhibits NF-kappaB, counter-screen to STAT3 inhibitors | shares compounds with STAT3 inh-1 | HEK293T NF-kB luciferase reporter, TNF-alpha induced | inhibition, % at 5.7 µM | actives 36% (n = 1,200) | AID 1308;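 active means inhibition above the mean of solvent-only control wells plus 3 SD, cutoff set per campaign, cut at about 13% in these data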;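 further: 0% = TNF-alpha with DMSO and 100% = TNF-alpha with MG high control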
# STAT1 inh STAT3c: counter-screen for STAT3 inhibitors: STAT1 inhibition; shares compounds with STAT3 inh-1; NIH 3T3 STAT1-luciferase reporter, IFN-gamma induced, luminescence; actives 27% (n = 1,200); AID 1317; inhibition, % at 5.7 µM;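 active means inhibition above the mean plus 3 SD of solvent-only control wells, limit set per screening run, cut at about 16% in these data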;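 further: 0% = DMSO with IFN-gamma and 100% = nifuroxazide control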
# Starred values were filed as active, the others as inactive; ? = inconclusive; . = not tested or not shown. In the library only some 1.4% were active in any assay of this set; here they are far more common.
SMILES,STAT3 inh-1,Platelet DG rel,STAT1 blocker,PERK inhibitor,STAT3 act,STAT3 inh-2,NFkB inh STAT3ct,STAT1 inh STAT3c
COc1ccc(C2SCC(=O)N2CCc2ccc(OC)c(OC)c2)cc1 (stereo not drawn),45.3*,-0.5,28.0,-0.8,64.1,43.4*,14.9*,16.4*
C/C(=N\Nc1nc(-c2cc(C)ccc2C)cs1)c1cc2ccccc2oc1=O,-1.4,10.9,8.8,0.3,99.3,.,.,.
Cc1ccc(-n2c(C)cc(C(=O)COc3cccnc3[N+](=O)[O-])c2C)cc1,42.9,1.0,13.5,-0.7,65.3,.,.,.
CC(C)c1ccc(NC(=O)c2cc(S(=O)(=O)N3CCCCC3)c[nH]2)cc1,.,15.1,.,.,.,.,.,.
CCOc1ccc(N(CC(=O)NCc2cccnc2)S(=O)(=O)c2ccc(F)cc2)cc1,.,-1.7,.,.,.,.,.,.
Cc1ccc2nc(-c3cccc(N)c3)oc2c1,55.0*,23.1,20.0,-0.6,56.9,17.2,-10.2,-109.8
CCc1ccc(CNC(=O)c2cc3c(C)nc4ccccc4c3o2)cc1,52.5*,7.7,17.7,-1.0,60.5,39.5,4.1,12.6
COc1cccc(-c2nc(-c3ccccn3)no2)c1,94.6*,26.5,59.5*,0.2,19.1,.,.,.
CC(C)c1ccc(OCc2nc(-c3ccccn3)no2)c(Br)c1,17.3,2.8,-41.2,0.5,93.4,.,.,.
CS(=O)(=O)N1CCc2cc(-c3csc(NC(=O)Cc4cccs4)n3)ccc21,81.9*,4.0,4.2,-0.1,35.9,71.9*,18.8*,8.0
CC1(c2nnc(-c3cccc(Cl)c3)o2)CC(c2cccnc2)=NO1 (stereo not drawn),.,-1.5,.,.,.,.,.,.
Oc1ccc(-c2nnc(-c3ccc(O)cc3)nn2)cc1,51.2*,10.6,5.2,0.2,59.8,61.8*,11.2,5.4
Fc1ccc(/C=N/Nc2nccnc2Cl)cc1,.,6.7,.,.,.,.,.,.
Clc1ccc(OCc2cc(-c3ccccc3)no2)c(Cl)c1,76.3*,-4.4,30.6,-0.6,41.4,45.9*,0.8,-75.8
Cc1ccc2cn[nH]c2c1NC(N)=S,24.1,-20.9,-2.1,1.9,82.4,.,.,.
Cc1cccc(OCc2cc(-c3ccccc3)no2)c1C,.,-7.8,.,.,.,.,.,.
COc1cccc(-c2nc(N3CCC(C)CC3)c3ccccc3n2)c1O,-20.6,-3.4,3.4,0.9,121.7,.,.,.
Nc1nn(-c2cccc(F)n2)cc1-c1ccc(Cl)cc1,58.5*,10.0,18.6,1.1,53.2,14.0,-25.4,-138.3
COc1ccc(C2CC(=O)c3cnc(NC(=O)c4ccccc4)nc3C2)c(OC)c1 (stereo not drawn),6.4,-12.4,5.3,-0.3,97.9,.,.,.
CCCCc1cc(=O)oc2cc(OCC(=O)NC3CCN(Cc4ccccc4)CC3)ccc12,.,24.5,.,.,.,.,.,.
COc1cc(SC)ccc1C(=O)Nc1nccs1,58.1*,6.8,30.8,-0.5,52.1,31.0,-4.2,-85.0
O=C(Nc1ccccn1)c1ccc2c(c1)OCCO2,51.1*,34.8,-12.3,0.6,59.9,21.1,-20.9,-50.0
Cc1nn2cc(-c3ccc(Cl)cc3)nc2s1,52.5*,12.3,-20.1,-0.5,60.4,12.4,-34.9,-145.8
CC(=O)Oc1ccc(-c2ccc(C(=O)OCC(=O)N(C)CC(=O)Nc3ccccc3Cl)cc2)cc1,.,2.6,.,.,.,.,.,.
CCN(CC)c1ccc(/C=C(\C#N)c2ccccn2)cc1,74.2*,8.9,10.9,-0.1,39.8,45.1*,29.3*,-43.0
SMILES,STAT3 inh-1,Platelet DG rel,STAT1 blocker,PERK inhibitor,STAT3 act,STAT3 inh-2,NFkB inh STAT3ct,STAT1 inh STAT3c
Cc1nc2ccc(-c3nc4cc(N)ccc4o3)cc2[nH]1,54.6*,21.9,-18.0,0.2,55.0,15.1,-13.8,-63.1
OCc1cc(-c2ccccn2)no1,.,2.0,.,.,.,.,.,.
Cc1nc(NC(=O)c2ccccc2)sc1-c1csc(Nc2ccc(Cl)cc2)n1,27.5,4.1,-9.7,-0.2,85.7,.,.,.
CCCn1c(NC(=O)c2ccc(C)cc2)nc2ccccc21,-0.2,-3.4,-15.3,-1.2,103.6,.,.,.
COc1ccc(/C=N/NC(=O)CSCC(=O)Nc2ccccc2)cc1OC,-5.9,0.7,-7.5,2.1,105.0,.,.,.
O=C(c1cc2sccc2n1Cc1ccc(F)cc1)N1CCN(c2nc3ccccc3s2)CC1,46.6*,2.2,22.0,-1.2,62.1,36.4,8.4,16.9*
COc1ccc(OC)c(NC(=O)c2cc(S(=O)(=O)N3CCCC3)cn2C)c1,.,24.7,.,.,.,.,.,.
COc1cccc(CNC(=O)CCCSc2ccccc2)c1,.,2.1,.,.,.,.,.,.
COc1ccc(CNC(=O)c2cc3c(C)nc4ccccc4c3o2)c(OC)c1,79.1*,?,30.2,-1.2,38.5,59.8*,14.6*,19.8*
CCc1ccc(C(=O)N/N=C/c2ccncc2)s1,.,3.5,.,.,.,.,.,.
O=C(N/N=C\c1ccc(-c2ccccc2[N+](=O)[O-])o1)C1COc2cc3ccccc3cc2O1 (stereo not drawn),-1.3,5.0,12.9,-0.7,110.0,.,.,.
N#Cc1ccccc1COc1ccc(/C=C/C(=O)O)cc1,47.5*,-0.6,17.6,0.5,63.6,37.0,16.0*,11.0
COc1ccccc1C(CNC(=O)c1cc(C)nc2ccccc12)N(C)C (stereo not drawn),.,-12.8,.,.,.,.,.,.
Cc1sc(NC(=O)CN2CCOCC2)nc1-c1ccc2c(c1)CCN2S(=O)(=O)c1ccccc1,65.7*,-3.8,19.9,-0.5,44.8,52.5*,21.6*,20.3*
CN(CCC#N)c1ccc(/C=C(\C#N)c2ccccn2)cc1,49.4*,32.2,-45.7,-0.8,58.3,23.2,-6.9,-88.1
COc1cc2c(cc1NC(=O)c1cccnc1)oc1ccccc12,-10.6,25.3,-27.7,-0.6,109.1,.,.,.
Cn1c(C(=O)N2CCN(c3nc4ccccc4s3)CC2)cc2sccc21,29.0,3.6,1.5,-0.3,82.2,.,.,.
O=C(COc1ccc(Cl)cc1Cl)Nc1ccc(Cl)cn1,66.2*,6.5,-42.7,-0.9,48.2,33.2,-22.5,-94.5
Cc1cnc(NC(=O)C2COc3ccccc3O2)s1 (stereo not drawn),71.4*,-4.5,-7.3,1.6,45.1,40.7,-28.6,-96.6
O=C(c1ccccc1)n1c(=S)nc2ccccn21,.,35.5,.,.,.,.,.,.
O=S(=O)(NC1c2cccc3cccc(c23)C1N1CCN(CCO)CC1)c1ccccc1 (stereo not drawn),-29.5,-1.0,-1.1,0.3,133.8*,.,.,.
COC(=O)Oc1ccc(/C=N/NC(=O)CSCc2ccccc2Br)cc1OC,57.5*,18.7,8.9,0.2,54.9,65.9*,1.6,12.2
